Residue numbers refer to the chain shown, from its start. Activity calls are given as the source filed them. No cut-off for these calls is given here. *1 amine or outer side, *2 acyl side, *3 side chain or, on linkers, in order; H or OH if unused. Where a SMILES comes first, the peptide text is derived from it. Bridges are numbered along the chain shown (N, C = ends). [ ]: non-standard residue; d: D form. Suc = O=C(CCC(=O)[*:2])[*:1]; Dap = NC[C@H](N)C(=O)O

The values that follow come from ChEMBL document CHEMBL1135528, “Monocyclic human tachykinin NK-2 receptor antagonists as evolution of a potent bicyclic antagonist: QSAR and site-directed mutagenesis studies” (J Med Chem, 2002).

The target in one experiment is T1, Substance-K receptor (Homo sapiens, UniProt P21452).
T1 sequence (P21452 whole entry): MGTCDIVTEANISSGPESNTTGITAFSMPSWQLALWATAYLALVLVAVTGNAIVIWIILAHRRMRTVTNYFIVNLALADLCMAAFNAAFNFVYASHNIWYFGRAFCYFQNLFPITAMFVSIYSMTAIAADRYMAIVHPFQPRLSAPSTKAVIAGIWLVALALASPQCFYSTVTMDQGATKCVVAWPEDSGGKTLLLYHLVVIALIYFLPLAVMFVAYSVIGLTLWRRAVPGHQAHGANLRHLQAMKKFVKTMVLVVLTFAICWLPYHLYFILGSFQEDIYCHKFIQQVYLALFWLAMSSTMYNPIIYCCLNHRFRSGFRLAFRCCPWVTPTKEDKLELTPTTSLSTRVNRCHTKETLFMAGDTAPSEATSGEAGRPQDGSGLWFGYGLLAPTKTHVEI
Description: Inhibitory affinity constant (pKi) against tachykinin receptor 2 (NK-2R) using heterologous competition experiments. The essentials:
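Buffer was 50 mM Tris-HCl pH 7.4. Competitors ranged 0.3 pM–10 μM. Filter-bound radioactivity was counted, and pKi was obtained by fitting competition curves. Mean ± sem of duplicate experiments.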

Experiment [1] has as its system Substance-K receptor (Homo sapiens), P21452 [Q166A].
In experiment [2] the test system is Substance-K receptor (Homo sapiens), P21452 [Y269F].
Sequence of Substance-K receptor (Homo sapiens), P21452 [Y269F] (P21452 whole entry Y269F): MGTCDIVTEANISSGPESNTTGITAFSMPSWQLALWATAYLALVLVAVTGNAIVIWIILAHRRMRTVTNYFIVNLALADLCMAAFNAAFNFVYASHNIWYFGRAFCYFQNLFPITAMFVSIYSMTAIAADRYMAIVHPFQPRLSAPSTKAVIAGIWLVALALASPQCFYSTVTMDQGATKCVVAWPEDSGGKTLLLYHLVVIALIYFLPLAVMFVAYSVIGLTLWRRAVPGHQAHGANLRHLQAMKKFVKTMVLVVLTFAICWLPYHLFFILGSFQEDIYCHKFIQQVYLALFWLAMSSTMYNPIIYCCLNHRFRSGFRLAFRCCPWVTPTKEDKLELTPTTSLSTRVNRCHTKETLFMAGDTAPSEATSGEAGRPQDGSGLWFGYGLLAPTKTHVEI
Experiment [3] relates to Substance-K receptor (Homo sapiens), P21452 [Y289T].
Sequence of Substance-K receptor (Homo sapiens), P21452 [Y289T] (P21452 whole entry Y289T): as the sequence (P21452 whole entry Y269F) above, with F269Y, Y289T counted along it
For experiment [4], the system named is Substance-K receptor (Homo sapiens), P21452 [H198A].
Sequence of Substance-K receptor (Homo sapiens), P21452 [H198A] (P21452 whole entry H198A): as the sequence (P21452 whole entry Y269F) above, with H198A, F269Y counted along it
The subject of experiment [5] is Substance-K receptor (Homo sapiens), P21452 [I202F].
The subject of experiment [6] is T2, Substance-K receptor (Homo sapiens), P21452 [W263A].
T2 sequence (whole entry): T1 sequence (P21452 whole entry) with W263A

Experiment [7] concerns T3, Substance-K receptor (Homo sapiens), P21452 [S170A].
T3 sequence (whole entry): T1 sequence (P21452 whole entry) with S170A

The subject of experiment [8] is T4, Substance-K receptor (Homo sapiens), P21452 [C167A].
T4 sequence (whole entry): T1 sequence (P21452 whole entry) with C167A

The subject of experiment [9] is T5, Substance-K receptor (Homo sapiens), P21452 [Y266F].
T5 sequence (whole entry): T1 sequence (P21452 whole entry) with Y266F

Experiment [10] relates to Substance-K receptor (Homo sapiens), P21452 [F112A].
Sequence of Substance-K receptor (Homo sapiens), P21452 [F112A] (P21452 whole entry F112A): as the sequence (P21452 whole entry Y269F) above, with F112A, F269Y counted along it
Experiment [11] has as its system Substance-K receptor (Homo sapiens), P21452 [Y269A].
For experiment [12], the system named is Substance-K receptor (Homo sapiens), P21452 [F293A].
Sequence of Substance-K receptor (Homo sapiens), P21452 [F293A] (P21452 whole entry F293A): as the sequence (P21452 whole entry Y269F) above, with F269Y, F293A counted along it
The subject of experiment [13] is Substance-K receptor (Homo sapiens), P21452 [Y289F].
The subject of experiment [14] is Substance-K receptor (Homo sapiens), P21452 [N110A].
Experiment [15] concerns Substance-K receptor (Homo sapiens), P21452 [Y107A].
Sequence of Substance-K receptor (Homo sapiens), P21452 [Y107A] (P21452 whole entry Y107A): as the sequence (P21452 whole entry Y269F) above, with Y107A, F269Y counted along it
The test system of experiment [16] is Substance-K receptor (Homo sapiens), P21452 [Y206F].
Sequence of Substance-K receptor (Homo sapiens), P21452 [Y206F] (P21452 whole entry Y206F): as the sequence (P21452 whole entry Y269F) above, with Y206F, F269Y counted along it
Experiment [17] deals with Substance-K receptor (Homo sapiens), P21452 [Y169A].
Sequence of Substance-K receptor (Homo sapiens), P21452 [Y169A] (P21452 whole entry Y169A): as the sequence (P21452 whole entry Y269F) above, with Y169A, F269Y counted along it
For experiment [18], the system named is Substance-K receptor (Homo sapiens), P21452 [T171A].
Sequence of Substance-K receptor (Homo sapiens), P21452 [T171A] (P21452 whole entry T171A): as the sequence (P21452 whole entry Y269F) above, with T171A, F269Y counted along it

Sequence of Substance-K receptor (Homo sapiens), P21452 [Y289F] (P21452 whole entry Y289F): as the sequence (P21452 whole entry Y269F) above, with F269Y, Y289F counted along it
Sequence of Substance-K receptor (Homo sapiens), P21452 [Y269A] (P21452 whole entry Y269A): as the sequence (P21452 whole entry Y269F) above, with F269A counted along it
Sequence of Substance-K receptor (Homo sapiens), P21452 [N110A] (P21452 whole entry N110A): as the sequence (P21452 whole entry Y269F) above, with N110A, F269Y counted along it
Sequence of Substance-K receptor (Homo sapiens), P21452 [Q166A] (P21452 whole entry Q166A): as the sequence (P21452 whole entry Y269F) above, with Q166A, F269Y counted along it
Sequence of Substance-K receptor (Homo sapiens), P21452 [I202F] (P21452 whole entry I202F): as the sequence (P21452 whole entry Y269F) above, with I202F, F269Y counted along it

Take `O=C1C[C@H](N2CCOCC2)C(=O)NC[C@@H](Cc2ccccc2)NC(=O)[C@H](Cc2ccccc2)NC(=O)[C@H](Cc2c[nH]c3ccccc23)N1`: the Ki on Substance-K receptor was 0.794 nM.

Turning to `O=C1C[C@@H](NC(=O)CN2CCC(N3CCCCC3)CC2)C(=O)NC[C@H](Cc2ccccc2)NC(=O)[C@H](Cc2ccccc2)NC(=O)[C@H](Cc2c[nH]c3ccccc23)N1`, the inhibition constant Ki at Substance-K receptor is 0.398 nM.

In the case of `O=C1C[C@H](NCc2nn[nH]n2)C(=O)NC[C@@H](Cc2ccccc2)NC(=O)[C@H](Cc2ccccc2)NC(=O)[C@H](Cc2c[nH]c3ccccc23)N1`, the Ki at Substance-K receptor is 1.58 nM. Compared with the last compound, the Ki is about 4-fold higher.

Compound `O=C1C[C@@H](N2CCOCC2)C(=O)NC[C@@H](Cc2ccccc2)NC(=O)[C@H](Cc2ccccc2)NC(=O)[C@H](Cc2c[nH]c3ccccc23)N1` had a Ki on Substance-K receptor of 0.158 nM.

`O=C1C[C@H](NC(=O)[C@]2(O)C[C@@H](O)[C@@H](O)[C@H](O)C2)C(=O)NC[C@@H](Cc2ccccc2)NC(=O)[C@H](Cc2ccccc2)NC(=O)[C@H](Cc2c[nH]c3ccccc23)N1` had a Ki on Substance-K receptor of 6.31 nM.

On Substance-K receptor, `O=C(N[C@H]1CCCCN(Cc2ccccc2)C(=O)[C@H](Cc2ccccc2)NC(=O)[C@H](Cc2c[nH]c3ccccc23)NC1=O)OCc1ccccc1` gave a Ki of 5.01 nM.

In the case of `O=C1CCCNC(=O)[C@@H](Cc2ccccc2)NC(=O)[C@H](Cc2ccccc2)NC(=O)[C@H](Cc2c[nH]c3ccccc23)N1`, the affinity on Substance-K receptor, expressed as Ki, was 316 nM.

Regarding `O=C1CCC(=O)N[C@@H](Cc2c[nH]c3ccccc23)C(=O)N[C@@H](Cc2ccccc2)C(=O)N[C@H](Cc2c[nH]c3ccccc23)CN1`, affinity at Substance-K receptor was put at a Ki of 3.16 nM.

As for `CSCC[C@H](NC(=O)[C@H](CC(C)C)NC(=O)CNC(=O)[C@@H](NC(=O)[C@H](Cc1ccccc1)NC(=O)[C@H](CO)NC(=O)[C@H](CC(=O)O)NC(=O)[C@@H](NC(=O)[C@H](CCCCN)NC(=O)[C@@H](N)Cc1c[nH]cn1)[C@@H](C)O)C(C)C)C(N)=O`, the KD/Ki amounted to 6.6 nM in experiment [1]; 5.3 nM in experiment [2]; 2.1 nM in experiment [5]; 1.9 nM in [7]; 2.8 nM in [9]; 10.7 nM in experiment [10]. For the same compound, the KD/Ki in [12] was determined as 40 nM; in [13], 2 nM; in [15], 0.5 nM; in experiment [16] it was 5.9 nM; in experiment [18] it was 5.9 nM. The UB result in experiment [3], in experiment [4], in experiment [6], in experiment [8], in experiment [11] and in [14] was “inactive” in each case. Further, the UB result in [17] is “inactive”.

`O=C(O)CCC(=O)N[C@H]1CC(=O)N[C@@H](Cc2c[nH]c3ccccc23)C(=O)N[C@@H](Cc2ccccc2)C(=O)N[C@H](Cc2ccccc2)CNC1=O` had an inhibition constant Ki on Substance-K receptor of 12.6 nM.

With `N[C@H]1CC(=O)NC[C@@H](Cc2ccccc2)NC(=O)[C@H](Cc2ccccc2)NC(=O)[C@H](Cc2c[nH]c3ccccc23)NC1=O`, the Ki on Substance-K receptor was 3.16 nM.

In turn, `O=C1C[C@@H](NC(=O)CN2CCOCC2)C(=O)NC[C@@H](Cc2ccccc2)NC(=O)[C@H](Cc2ccccc2)NC(=O)[C@H](Cc2c[nH]c3ccccc23)N1` showed an inhibition constant Ki at Substance-K receptor of 0.316 nM.

Compound `NC(=O)[C@@H]1CNC(=O)CCC(=O)N[C@@H](Cc2c[nH]c3ccccc23)C(=O)N[C@@H](Cc2ccccc2)C(=O)N1` (Trp-Phe-[Dap]-NH2; linker N-3 via Suc) showed a Ki on Substance-K receptor of 3980 nM.

For the compound `N[C@H]1CC(=O)N[C@@H](Cc2c[nH]c3ccccc23)C(=O)N[C@@H](Cc2ccccc2)C(=O)N[C@H](Cc2ccccc2)CNC1=O`, on Substance-K receptor, the affinity, expressed as Ki, was 3.16 nM.

As for `NCCCC(=O)N[C@H]1CC(=O)N[C@@H](Cc2c[nH]c3ccccc23)C(=O)N[C@@H](Cc2ccccc2)C(=O)N[C@H](Cc2ccccc2)CNC1=O`, affinity on Substance-K receptor was put at a Ki of 7.94 nM.

For the compound `N=C(N)NCC(=O)N[C@H]1CC(=O)N[C@@H](Cc2c[nH]c3ccccc23)C(=O)N[C@@H](Cc2ccccc2)C(=O)N[C@H](Cc2ccccc2)CNC1=O`, at Substance-K receptor, the Ki is 3.98 nM.

Consider `O=C1C[C@@H](C(=O)O)NC(=O)[C@@H](Cc2ccc(Cl)c(Cl)c2)NC(=O)[C@H](Cc2ccccc2)NC(=O)[C@H](Cc2c[nH]c3ccccc23)N1`, for which affinity at Substance-K receptor was put at a Ki of 398 nM.

Regarding `C=CCOC(=O)[C@@H]1CC(=O)N[C@@H](Cc2c[nH]c3ccccc23)C(=O)N[C@@H](Cc2ccccc2)C(=O)N[C@H](Cc2ccc(Cl)c(Cl)c2)C(=O)N1`, the Ki on Substance-K receptor was 316 nM.
